# Source: PubChem
# UCH37 DUB inh: inhibitors of human UCH37 deubiquitinase, primary screen, biochemical, Ub-AMC cleavage, fluorescence | purified proteasome/UCH37 | inhibition, % (no concentration beside the values) | 330,000 compounds, 0.33% hits | AID 588478, 2011;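 active means mean inhibition over replicate wells above about 20%, limit read from the data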;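 further: 0% = compound-free wells with enzyme and 100% = wells lacking proteasome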
# Target sequence (Q9Y5K5 whole entry, looked up): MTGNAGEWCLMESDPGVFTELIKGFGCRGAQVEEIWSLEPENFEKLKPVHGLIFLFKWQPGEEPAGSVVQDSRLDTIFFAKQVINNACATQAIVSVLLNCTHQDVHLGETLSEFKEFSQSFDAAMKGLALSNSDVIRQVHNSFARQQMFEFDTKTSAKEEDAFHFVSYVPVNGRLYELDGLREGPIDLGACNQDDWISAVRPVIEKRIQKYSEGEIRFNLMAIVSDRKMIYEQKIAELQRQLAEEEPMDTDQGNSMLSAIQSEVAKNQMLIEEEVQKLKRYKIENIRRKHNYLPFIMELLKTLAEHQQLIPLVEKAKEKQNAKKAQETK
#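 Reagent: Ub-AMC substrate; assay system: Proteasome-associated human UCH37 deubiquitinase; controls: no-proteasome and no-compound wells; read-out: % inhibition of Ub-AMC cleavage fluorescence; timing: 30 min preincubation with enzyme, 25 min cleavage at room temperature; signal: AMC fluorescence from Ub-AMC cleavage, excitation 355 nm, emission 460 nm; buffer or medium: Tris-HCl pH 7.4 plus ovalbumin, ATP-MgCl2, DTT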
# ATG4B inh: ATG4B protease inhibitors, primary screen, biochemical, fluorescence, uHTS | Cysteine protease ATG4B (Homo sapiens), Q9Y4P1 | ATG4B cleavage of LC3-PLA2, NBD-HPC fluorescence, 1 h | inhibition, % at 8.33 µM | 340,000 compounds, 0.51% hits | AID 504462, 2011; in the data active means inhibition above about 40%
# GRIN3A LBD mod: binders of NR3A ligand-binding domain, primary screen, biophysical, differential scanning fluorimetry, uHTS. Glutamate receptor ionotropic, NMDA 3A (GRIN3A) ligand-binding domain. 340,000 compounds, 2.5% hits. Tm shift relative to glycine control, % at 25 µM. NR3A LBD differential scanning fluorimetry, Tm shift; 0% = protein alone, 100% = glycine-bound protein;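 active means melting temperature shift of at least 10% of the positive control shift, at one fixed dose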
# NadD inh: inhibitors of S. aureus NadD, primary screen, biochemical, colorimetric, uHTS; Nicotinate-nucleotide adenylyltransferase NadD (Staphylococcus aureus N315); AID 602399, 2012; inhibition, % at 20 µM; purified NadD enzyme, colorimetric absorbance read-out; 360,000 compounds, 0.78% hits; in the data active means inhibition above about 26%
# SENP1 inh: human SENP1 catalytic domain inhibitors, primary screen, biochemical, FRET, uHTS | Sentrin-specific protease 1 (Homo sapiens), Q9P0U3 | recombinant SENP1 catalytic domain, CyPet-SUMO1-YPet FRET cleavage | inhibition, % at 10 µM | 360,000 compounds, 0.21% hits | AID 624204, 2012;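 active means inhibition at least 30% at 10 µM, raw YFP signal under a set limit, fluorescence ratio 0.5 to 1.5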;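 further: 0% = enzyme with DMSO and 100% = no enzyme wells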
# Target sequence (Q9P0U3 419-644 limits assumed): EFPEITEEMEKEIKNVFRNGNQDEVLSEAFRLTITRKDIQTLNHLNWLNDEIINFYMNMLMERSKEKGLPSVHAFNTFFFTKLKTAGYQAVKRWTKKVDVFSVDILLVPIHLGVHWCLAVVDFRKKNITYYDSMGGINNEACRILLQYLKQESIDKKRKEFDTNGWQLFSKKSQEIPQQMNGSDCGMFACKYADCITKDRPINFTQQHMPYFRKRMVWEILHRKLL
#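 Material – human SENP1 catalytic domain · Input – SENP1 enzyme, 20 pM final · Compound dosing – single concentration of 10 µM compound, 0.5% DMSO final · Timing – enzyme reaction for 50 min at room temperature, dark · Measured by – FRET fluorescence in CFP and YFP emission channels · Control set – no-enzyme wells low, DMSO-plus-enzyme wells high control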
# NadD inh conf: inhibitors of S. aureus NadD, confirmation, biochemical, colorimetric, single concentration | shares compounds with NadD inh | purified S. aureus NadD, colorimetric enzyme assay | inhibition, % at 20 µM | 2,000 compounds, 13% hits | AID 624309, 2012; in the data active means inhibition mostly above about 42%, no sharp cut-off; inactive means mostly below about 42%
# * hit, by the source's call; . = not tested or not shown. In the library only some 3.6% were active in any assay of this set; here they are far more common.
SMILES,UCH37 DUB inh,ATG4B inh,GRIN3A LBD mod,NadD inh,SENP1 inh,NadD inh conf
COc1cc(OC)cc(-c2c(-c3cccs3)c3cc(-c4ccn[nH]4)ccc3n2C)c1,-17,6,-10,38*,-12,20
Cc1nc(/N=C(\N)NC(=O)N2c3ccccc3Sc3ccccc32)nc2ccccc12,.,-2,-2,31*,-1,20
CCCOc1ccc(N)cc1N,6,-4,0,44*,-18,-3
Cc1cc2nc(-c3ccc(SCC(=O)Nc4ccc(S(=O)(=O)NC5CC5)cc4)nc3)[nH]c2cc1C,-82,1,32*,40*,-8,44
S=c1[nH]nc(-c2cc(-c3ccccc3)n[nH]2)n1N=Cc1c(Cl)cccc1Cl,10,.,.,.,.,.
O=C(c1cccs1)N1CCc2c([nH]c3ccccc23)C1c1ccc(Cl)cc1 (configuration not stated),2,0,-21,15,1,.
COC(=O)/C=C1\SC(=NC(=O)c2ccc(OC)cc2)NC1=O,3,-4,-5,18,1,.
COC(C(=O)NN=C(C)c1ccc(C(C)(C)C)cc1)c1ccccc1 (configuration not stated),1,.,.,.,.,.
CCOC(=O)c1c(NC(=O)CSc2nnc(-c3c[nH]c4ccccc34)n2CCOC)sc2c1CCCC2,2,-2,-5,34*,2,37
Cc1ccc(Nc2nc(Nc3ccc(C)cc3)nc(SC3=NCCS3)n2)cc1,1,0,7,30*,1,51*
Cc1nc2ccccc2cc1C(=O)NN=Cc1ccco1,-4,.,.,.,.,.
O=C(Nc1cccc(S(=O)(=O)N2CCCCC2)c1)c1c2c(nc3ccccc13)CCN(Cc1ccccc1)C2,0,-13,0,30*,-9,-5
Cc1ccc(C2OC(=O)c3ccccc32)cc1 (configuration not stated),6,4,-11,-2,0,.
COc1cc(NS(=O)(=O)c2ccc(NC(=S)NC(=O)c3sc4ccccc4c3Cl)cc2)ncn1,5,2,-3,50*,-14,14
Cc1ccc2[nH]c(=O)c(C(c3nnnn3Cc3ccccc3)N3CCc4ccccc43)cc2c1 (configuration not stated),0,-13,-9,32*,-24,22
COc1ccc(C=Nn2cnc3c([nH]c4ccccc43)c2=O)cc1CO,-14,.,.,.,.,.
O=C(O)c1cccc(Nc2nc(-c3ccc([N+](=O)[O-])cc3)nc3ccccc23)c1,3,7,0,4,1,.
Nc1nnc(CC(=O)NN=Cc2ccc(-c3cccc(Cl)c3)o2)s1,-12,.,.,.,.,.
CCc1nnc(NS(=O)(=O)c2ccc(NC(=O)c3ccccc3)cc2)s1,1,-10,2,1,2,.
O=C(C[C@H]1C[C@H](C(=O)N2CCCCC2)[C@@]2(CCc3ccccc3)c3[nH]c4ccc(Cl)cc4c3CCN2C1=O)NCCCn1ccnc1,2,-10,-14,31*,0,1
Oc1ccc(C=NNC(=S)NCC2CCCO2)cc1 (configuration not stated),8,.,.,.,.,.
Cc1ccc(C(=O)ON=Cc2c(Cl)n(C)c3ccccc23)cc1,1,.,.,.,.,.
Nc1c(C(=O)O)sc2nc(-c3ccccc3)cc(-c3ccc(F)cc3)c12,-1,9,0,35*,-34,26
COc1cccc2cc(/C(C)=N/Nc3nc(-c4cc(C)ccc4C)cs3)c(=O)oc12,.,16,-4,34*,-5,20
Cc1cc(C)nc(NC(=NCCc2c[nH]c3ccccc23)NC(=O)Nc2ccc(Cl)c(Cl)c2)n1,6,-1,27*,38*,0,3
SMILES,UCH37 DUB inh,ATG4B inh,GRIN3A LBD mod,NadD inh,SENP1 inh,NadD inh conf
NC(=O)[C@H](Cc1cc2ccccc2s1)NC(=O)[C@@H]1CC2(CC(c3cccc(NC(=O)[C@@H]4CCC(=O)N4)c3)=NO2)CN1C(=O)/C=C/c1c(F)cccc1Cl (some centres not stated),1,-36,-2,34*,-1,21
COc1cccc(-c2c(C(=O)N/N=C(\C)c3ccc(Cl)s3)nnn2-c2nonc2N)c1,.,-3,11*,32*,2,15
COc1ccc(C(=O)Nc2ccc(Cl)cn2)cc1S(=O)(=O)N1CCCC1,1,0,-2,-5,0,.
CCCOc1ccc(CCC(=O)NN=Cc2ccncc2)cc1,1,.,.,.,.,.
O=C(Cc1ccccc1)Nc1cccc([N+](=O)[O-])c1,2,-14,-3,-4,1,.
O=C(Nc1ccc(-c2csc(Nc3ccccc3)n2)cc1)c1cc([N+](=O)[O-])cc(C(F)(F)F)c1,-1,-13,24*,32*,1,12
O=C1[C@H]2[C@@H](c3ccc(Cl)cc3)N3C(=O)N(c4cccc(Br)c4)C(=O)[C@@]3(Cc3ccc(Cl)cc3)[C@H]2C(=O)N1C1CCCCC1,2,7,-3,32*,2,-1
COc1ccc(C)cc1N(CC(=O)NN=Cc1ccccc1C(=O)O)S(=O)(=O)c1ccccc1,3,.,.,.,.,.
Cc1c(NC(=O)C(=O)NN=Cc2cccs2)c(=O)n(-c2ccccc2)n1C,7,.,.,.,.,.
Cc1nc2c(c(=O)n1CCC1=CCCCC1)c1nc3ccccc3nc1n2/N=C/c1ccco1,.,-12,-2,49*,-59,18
CN(C)c1ccc(/C=N/NC(=O)c2nnn(-c3nonc3N)c2CN(C)c2ccccc2)cc1,.,3,15*,37*,-54,38
O=C(CNc1cccc2ccccc12)N/N=C/c1ccc(OC(=O)/C=C/c2ccco2)cc1,.,-5,6,40*,-10,13
Oc1ccc(C[C@H]2CN([C@@H](Cc3ccccc3)CN3CCC[C@@H]3CN3C(=S)NC[C@@H]3Cc3ccccc3)C(=S)N2CC2CCCCC2)cc1,.,.,.,22,1,.
COc1c(C(O)CC(C)C)ccc2c1C(=O)OCc1cc(C)cc(O)c1O2 (configuration not stated),2,-24,-3,92*,-3,-2
CC1=C(C(=O)OC(C)C)C(c2ccc(Cl)cc2)n2c(sc(=Cc3ccc(OCC(=O)O)cc3)c2=O)=N1 (configuration not stated),-5,.,.,30*,-31,14
Cc1cccc(-n2c(O)c(C=NCCCN3CCOCC3)c3ccccc3c2=O)c1,5,-7,3,4,-3,.
